Results from publication PMC11390321 (Cancer chemotherapy and pharmacology, 2024).

Assays:
[1] = tested on: P-glycoprotein (P-gp/Mdr1); conditions: on the BBB; cited from earlier work
[2] = clinical; cited from earlier work
[3] = Dose linearity study: single IV dose PK, noncompartmental analysis; type: in vivo, female BALB/c mice; conditions: for β, slope of Ln(AUC0-∞) versus Ln(dose): 2–60 mg/kg IV, power model; for AUC(0-inf) / Cmax / Tmax / Vd / half-life / AUC(0-t) / clearance: female, BALB/c, mouse, iv; for AUC(0-inf) / Cmax / Tmax / Vd / half-life / AUC(0-t) / clearance / AUC0-t/dose / AUC0-∞ /dose / AUC0–360/dose / AUCextrap / Cmax/dose / Tlast: plasma; for clearance: CL; for AUC extrapolated beyond 24 h in tissues: tissues with a quantifiable 24 h sample; for 0–24 h feces / 0–24 h urine: unchanged drug
Procedure, shortened: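 Single ~30 s tail-vein bolus of test compound in 12% captisol (pH 4, acetic acid), 2.0, 6.0, 20 or 60 mg/kg, female BALB/c mice 5–7 weeks old, N=3 per time point. Plasma and tissues taken 5–1,440 min; pooled 24 h urine/feces from metabolic cages. LC-MS/MS with [D7] internal standard. NCA, Bailer AUC. Dose linearity via slope of Ln AUC0-∞ versus Ln dose against β=1.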

β, slope of Ln(AUC0-∞) versus Ln(dose) ([3]; Brain): 1.17 (95% CI: 0.786 – 1.56) | β, slope of Ln(AUC0-∞) versus Ln(dose) ([3]; Kidney): 1.35 (95% CI: 0.960 – 1.73) | β, slope of Ln(AUC0-∞) versus Ln(dose) ([3]; Lung): 1.30 (95% CI: 0.804 – 1.79) | unchanged drug recovered in feces ([3]; across all groups (2–60 mg/kg IV), 0–24 h): < 4% | increase in volume of distribution (Vd) ([3]; between 2 and 60 mg/kg IV): more than 3 fold | AUC(0-inf) ([3]; 2 mg/kg): 867 ng·h/mL | Cmax ([3]; 2 mg/kg): 1480 ng/mL | Tmax ([3]; 2 mg/kg): 5 min | Vd ([3]; 2 mg/kg): 8.49 L/kg | half-life ([3]; 2 mg/kg): 2.55 h | AUC(0-t) ([3]; 2 mg/kg, AUC0-t, 2.0 mg/kg IV): 765 ng·h/mL | AUC(0-t) ([3]; 2 mg/kg, AUC0–360, plasma, 2.0 mg/kg IV): 765 ng·h/mL | AUC(0-inf) ([3]; 6 mg/kg): 2450 ng·h/mL | Cmax ([3]; 6 mg/kg): 3470 ng/mL | Tmax ([3]; 6 mg/kg): 5 min | Vd ([3]; 6 mg/kg): 9.63 L/kg | half-life ([3]; 6 mg/kg): 2.73 h | AUC(0-t) ([3]; 6 mg/kg, AUC0-t, 6.0 mg/kg IV): 2100 ng·h/mL | AUC(0-t) ([3]; 6 mg/kg, AUC0–360, plasma, 6.0 mg/kg IV): 2100 ng·h/mL | AUC(0-inf) ([3]; 20 mg/kg): 10200 ng·h/mL | Cmax ([3]; 20 mg/kg): 10200 ng/mL | Tmax ([3]; 20 mg/kg): 5 min | Vd ([3]; 20 mg/kg): 11.9 L/kg | half-life ([3]; 20 mg/kg): 4.22 h | AUC(0-t) ([3]; 20 mg/kg, AUC0-t, 20 mg/kg IV): 10100 ng·h/mL | AUC(0-t) ([3]; 20 mg/kg, AUC0–360, plasma, 20 mg/kg IV): 7070 ng·h/mL | clearance ([3]; 20 mg/kg, calculated using AUC0-∞, 20 mg/kg IV): 32.6 mL/min/kg | clearance ([3]; 20 mg/kg, calculated using AUC0–360, 20 mg/kg IV): 47.2 mL/min/kg | AUC(0-inf) ([3]; 60 mg/kg): 35400 ng·h/mL | Cmax ([3]; 60 mg/kg): 21200 ng/mL | Tmax ([3]; 60 mg/kg): 5 min | Vd ([3]; 60 mg/kg): 25.6 L/kg | half-life ([3]; 60 mg/kg): 10.5 h | AUC(0-t) ([3]; 60 mg/kg, AUC0-t, 60 mg/kg IV): 29400 ng·h/mL | AUC(0-t) ([3]; 60 mg/kg, AUC0–360, plasma, 60 mg/kg IV): 15500 ng·h/mL | AUC0-t/dose ([3]; 2.0 mg/kg IV): 23.0 | AUC0-∞ /dose ([3]; 2.0 mg/kg IV): 26.0 | AUC0–360/dose ([3]; 2.0 mg/kg IV): 23.0 | AUCextrap ([3]; 2.0 mg/kg IV): 11.7% | Cmax/dose ([3]; 2.0 mg/kg IV): 0.738 | Tlast ([3]; 2.0 mg/kg IV): 360 min | AUC0-t/dose ([3]; 6.0 mg/kg IV): 21.1 | AUC0-∞ /dose ([3]; 6.0 mg/kg IV): 24.6 | AUC0–360/dose ([3]; 6.0 mg/kg IV): 21.1 | AUCextrap ([3]; 6.0 mg/kg IV): 14.2% | Cmax/dose ([3]; 6.0 mg/kg IV): 0.578 | Tlast ([3]; 6.0 mg/kg IV): 360 min | AUC0-t/dose ([3]; 20 mg/kg IV): 30.3 | AUC0-∞ /dose ([3]; 20 mg/kg IV): 30.7 | AUC0–360/dose ([3]; 20 mg/kg IV): 21.2 | AUCextrap ([3]; 20 mg/kg IV): 1.39% | Cmax/dose ([3]; 20 mg/kg IV): 0.512 | AUC0-t/dose ([3]; 60 mg/kg IV): 29.4 | AUC0-∞ /dose ([3]; 60 mg/kg IV): 35.4 | AUC0–360/dose ([3]; 60 mg/kg IV): 15.5 | AUCextrap ([3]; 60 mg/kg IV): 17.0% | Cmax/dose ([3]; 60 mg/kg IV): 0.353 | AUC extrapolated beyond 24 h in tissues ([3]; 60 mg/kg): > 20% | AUC extrapolated beyond 24 h in tissues ([3]; 2, 6 and 20 mg/kg groups): < 3% | 0–24 h feces ([3]; 2.0 mg/kg IV): 1.78 % dose | 0–24 h urine ([3]; 2.0 mg/kg IV): 40.6 % dose | 0–24 h feces ([3]; 6.0 mg/kg IV): 3.41 % dose | 0–24 h urine ([3]; 6.0 mg/kg IV): 49.2 % dose | 0–24 h feces ([3]; 20 mg/kg IV): 1.48 % dose | 0–24 h urine ([3]; 20 mg/kg IV): 55.8 % dose | 0–24 h feces ([3]; 60 mg/kg IV): 2.02 % dose | 0–24 h urine ([3]; 60 mg/kg IV, 60 mg/kg): 28 % dose
SMILES: CNCc1ccc(-c2cc(-c3nc(-c4ccc(S(=O)(=O)C(C)C)cc4)cnc3N)on2)cc1 [berzosertib]
efflux transporter substrate [1]: substrate | dose up to which plasma PK is dose-proportionate [2]: up to 240 mg/m^2
